TNAP inh noacc – TNAP (human) inhibition, acceptor-free conditions; P05186; purified TNAP, CDP-star luminescence, 30 min; inhibition, % at 20 µM; hit rate 0.26% among 200,000;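 active = tissue-nonspecific alkaline phosphatase inhibition above about 50% at 20 µM in the single-dose screen, limit read from the data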;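 also: 0% = DMSO negative control and 100% = EDTA positive control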
Target sequence (P05186 whole entry, looked up): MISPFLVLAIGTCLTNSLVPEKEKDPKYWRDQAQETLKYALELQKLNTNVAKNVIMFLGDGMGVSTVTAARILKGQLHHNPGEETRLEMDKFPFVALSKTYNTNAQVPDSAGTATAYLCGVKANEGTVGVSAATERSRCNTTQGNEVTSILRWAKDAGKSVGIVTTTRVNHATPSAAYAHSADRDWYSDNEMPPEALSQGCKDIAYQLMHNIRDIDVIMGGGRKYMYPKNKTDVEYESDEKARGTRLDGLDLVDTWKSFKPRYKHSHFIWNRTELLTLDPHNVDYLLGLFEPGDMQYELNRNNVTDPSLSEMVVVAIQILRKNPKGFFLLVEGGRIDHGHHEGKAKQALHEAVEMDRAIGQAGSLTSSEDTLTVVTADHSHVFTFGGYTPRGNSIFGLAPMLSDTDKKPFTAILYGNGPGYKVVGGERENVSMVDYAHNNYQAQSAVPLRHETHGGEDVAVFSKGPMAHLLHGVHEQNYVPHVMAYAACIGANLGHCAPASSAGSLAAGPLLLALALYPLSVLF
TNAP inh hi DEA – TNAP (human) inhibition, high acceptor; P05186; purified TNAP, CDP-star luminescence, 1 M DEA; inhibition, % at 20 µM; hit rate 0.03% among 200,000;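 active = over 50% inhibition of tissue-nonspecific alkaline phosphatase at 20 µM in the single-dose screen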;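 also: plate controls were DMSO wells for no effect and EDTA-quenched wells as full inhibition for full effect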
zVAD death inh – blocks zVAD induced death of L929 cells; L929 zVAD necroptosis rescue, ATP luminescence, 24 h; with zVAD 60 µM; viability rescue, % at 10 µM; hit rate 0.38% among 220,000; AID 1377;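 active = activation, scaled between plate controls, above about 75%, limit read from the data; inactive = activation under that limit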;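 also: 0% = zVAD with DMSO and 100% = DMSO alone without zVAD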
TNF necrop inh – inhibitors of TNF-alpha induced necroptosis in Jurkat FADD-/- cells; Jurkat FADD-/- TNF necroptosis rescue, ATP luminescence, 24 h; 0 = TNF only, 100 = no-TNF cells; activation (protection from cell death), % at 10 µM; hit rate 0.068% among 220,000; AID 463075;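 active = activation, meaning protection from cell death, of at least 50% relative to plate controls; inactive = activation below 50%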;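 also: necroptosis triggered by 40 ng/mL TNF-alpha added together with compound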
TNAP act hiacc – TNAP (human) activation, high acceptor; purified TNAP, CDP-star luminescence, 1 M DEA, 30 min; hits give high values; 0 = EDTA background, 1 = DMSO-only activity; activation factor at 20 µM; 200,000 tested, under 10 active; AID 1136;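 active = activation factor at least 2 at 20 µM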
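system = human TNAP | amount = enzyme diluted 1/800 final | reagent = 100 µM CDP-star substrate | signal = luminescent substrate turnover signal | dosing = one dose, 20 µM | benchmarks = EDTA negative control, DMSO positive control | measure = activation factor | timing = 30 min reaction, room temperature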
SDO1 yeast rescue – compounds rescuing growth of sdo1-depleted yeast, bone marrow failure model | S. cerevisiae sdo1-depleted JHY4D growth rescue, OD600 30 h; hits give high values; pdr5 snq2 efflux-pump mutant strain | z-score at 10 µM | hit rate 0.21% among 140,000 | AID 817;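 active = z-score above 3 at both the 24 hr and the 30 hr optical density reads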;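 also: z-score against mean and SD of all compound wells on the same plate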
sdo1 rescue conf – confirmation of growth rescue in SDO1-depleted yeast, bone marrow failure; shares compounds with SDO1 yeast rescue; OD recovery (no concentration beside the values); hit rate 44% among 440; S. cerevisiae JHY4D (SDO1-depleted) growth rescue, OD600, 30 h; hits give high values; efflux-deficient strain, SNQ2 and PDR5 mutated;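 active = yeast growth recovered at 30 hours, either rising with dose fitted slope above 0.001 or with average optical density gain above 0.07, some results past the limit were not filed as active; inactive = growth falling with dose or no effect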;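 also: gain in OD600 from 0 h to 30 h averaged across all seven doses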
zVAD necrop conf – confirmed blocker of zVAD induced death in L929 cells | shares compounds with zVAD death inh | L929 zVAD-induced necroptosis rescue, ATP luminescence, 24 h | activation (protection from necroptosis), % at 10 µM | hit rate 16% among 760 | AID 463117;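 active = mean protection from necroptosis of at least 50% over duplicate tests; inactive = mean protection below 50%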;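 also: 0% = cells with zVAD alone and 100% = vehicle cells without zVAD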
An asterisk follows results filed as active; / = not tested or not shown. Most compounds without a hit are left out; they make up all but 0.81% or so of the library.

SMILES	TNAP inh noacc	TNAP inh hi DEA	zVAD death inh	TNF necrop inh	TNAP act hiacc	SDO1 yeast rescue	others
CCC(=O)N1CC(=O)Nc2ccc(Br)cc2C1c1ccccc1 (stereo unspecified)	-0.9	-3.2	-0.9	-10.9	1	/
CCc1ccccc1N1C(=O)/C(=C/c2ccc(N3CCN(C)CC3)o2)C(=O)NC1=S	51.0*	43.9	1.3	-10.8	0.6	-0.04
Cn1c(=O)cc(OCC(=O)N2CCC3(CC2)OCCO3)c2ccccc21	-11.5	0.6	2.8	-1.2	1	0.93
CCn1c(O)c(/C=N/NC(=O)c2ccncc2)c(=O)[nH]c1=S	84.1*	7.8	0.1	1.6	0.9	-0.13
COc1cc(/C=N/NC(=O)CN2CC(c3ccccc3)CC2=O)ccc1OC(=O)N(C)C (stereo unspecified)	-9.3	-3.6	-0.2	-3.4	1	0.25
CC#CP(=O)(OC)C(O)(CF)c1ccccc1 (stereo unspecified)	-5.9	0.6	/	1.8	1	0.56
Cc1c(C(c2ccc(O)cc2)c2c(O)c3ccccc3oc2=O)c(=O)n(-c2ccccc2)n1C (stereo unspecified)	-6.0	-1.3	0.1	1.1	1	3.41*	sdo1 rescue conf=0.0388
O=C1NC(=O)N(c2ccc3c(c2)OCO3)C(=O)/C1=C\c1ccc(N2CCCCC2)o1	39.5	42.3	0.1	-0.2	0.6	0.19
CCCCn1c(=O)c(C(=O)Nc2ccsc2C(=O)OC)c(O)c2ccccc21	-15.2	-0.7	1.0	1.4	1	-0.55
Cc1cc(NCCN)nc2ccccc12	-2.6	10.0	-0.3	2.2	0.9	0.56
c1ccc(C2CC3CC4(CCCC4)N2O3)cc1 (stereo unspecified)	-9.0	-4.4	30.2	94.0*	1	0.36
C[C@H]1C[C@@H](C)C(=O)[C@@H]([C@H](O)CC2CC(=O)NC(=O)C2)C1	-5.8	-2.4	77.2*	-1.5	1	/	zVAD necrop conf=79.8*
O=C(N/N=C/C1C(=O)NC(=S)N(c2ccccc2)C1=O)c1cc(Br)c(O)c(Br)c1 (stereo unspecified)	74.9*	0.1	0.6	-0.7	1	/
C=CCn1c(O)c(C(C)=Nc2cccc(C(F)(F)F)c2)c(=O)[nH]c1=O	/	/	0.4	1.7	/	/
O=C1Nc2ccccc2/C1=C/c1cnc[nH]1	-13.0	-0.2	85.5*	-21.6	1	-0.45	zVAD necrop conf=78.6*
Cc1ccccc1N1C(=O)NC(=O)/C(=C/c2ccc(N3CCOCC3)o2)C1=O	/	/	0.2	-1.4	/	/
CC1(C)OC(c2ccccc2)=C/C(=C/C=C2C(=O)NC(=S)NC2=O)O1	58.7*	9.6	0.6	-6.8	0.9	/
Cn1c(=O)cc(SCC(=O)N2CCC3(CC2)OCCO3)c2ccccc21	-8.9	-3.3	1.1	-2.5	1	3.35*	sdo1 rescue conf=0.0712*
CCOC(=O)c1sc(/N=C/c2c(O)n(-c3cccc(C)c3)c(=O)[nH]c2=O)c(C#N)c1C	-11.2	-1.6	1.6	-3.0	1	-0.38
CCC(C)n1c(O)c(/C=N/NC(=O)c2ccncc2)c(=O)[nH]c1=S (stereo unspecified)	74.7*	-2.9	0.5	2.6	1	0.46
N#CCCn1cc(C(=O)O)c(-c2cccc([N+](=O)[O-])c2)n1	-0.1	-1.0	2.5	0.7	1	/
CCCCC(=O)N/N=C/c1c(O)n(Cc2ccco2)c(=O)[nH]c1=O	69.4*	1.4	0.6	-0.4	1	1.16
CCn1c(O)c(/C=N/NC(=O)c2ccccc2)c(=O)n(CC)c1=S	/	/	1.6	-0.4	/	/
O=C(N/N=C/c1c(O)n(Cc2ccc(F)cc2)c(=S)[nH]c1=O)c1ccncc1	/	/	1.0	1.8	/	/
O=c1[nH]c(O)c(/C=C2\C=NN=C2c2ccccc2)c(=O)[nH]1	51.3*	1.3	-0.2	-0.3	1	0.15
CCCCN1C(=O)/C(=C\c2ccco2)C(=O)N(CCc2ccccc2)C1=O	-14.0	-4.9	0.1	-0.9	1	10.2*	sdo1 rescue conf=0.0657
N#CCN1CCN(c2ccc(C(F)(F)F)cc2)CC1	-2.7	3.3	1.2	1.8	1	0.35
Cc1cccc(N2C(=O)/C(=C/c3ccc(N4CCN(C)CC4)o3)C(=O)NC2=S)c1C	51.4*	32.2	0.6	-2.6	0.7	1.46
